From ChEMBL document CHEMBL5338796, “Discovery of a Selective and Orally Bioavailable FGFR2 Degrader for Treating Gastric Cancer” (J Med Chem, 2023)
The source made the active and inactive calls. The calls are words filed in the database; no cut-off is given here.

Assays:
[1] = biological target: Fibroblast growth factor receptor (Homo sapiens) (UniProt P22607+P11362+P22455+P21802); experiment: Induction of FGFR degradation in human KATO III stomach cancer cell line assessed as reduction in PLCgamma phosphorylation at 50 nM measured for 6 hrs; type: cell-based
How it was run: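 KATO III cells incubated 6 h with 50 nM compound, then stimulated with FGF1 for 10 min; pFGFR, pPLCγ1 (Tyr783) and pFRS2α immunoblotted.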

SNU-16 = experiment: Antitumor activity against human SNU-16 cells xenografted in BALB/c nude mouse assessed as tumor growth inhibition at 20 mg/kg, po administered for 15 days and measured on day 2; type: functional; conditions: SNU-16, 48 h, time 2 day, read-out: TGI
How it was run: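 Female BALB/c nude mice, 5 weeks old (20–22 g), s.c. right-flank SNU-16 implants, randomized by body weight into groups (n = 5) once tumours reached 50–100 mm3. Dosing 20 mg/kg/day intragastric in 0.5% CMC-Na for 15 d; vehicle controls. Tumour width and length measured every 2 days; tumours harvested 4 h after last dose and lysates immunoblotted for pFGFR, FGFR2, pPLCγ, pErk.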

[2] = biological target: Macrophage colony-stimulating factor 1 receptor (Homo sapiens) (UniProt P07333); experiment: Inhibition of partial length human CSF1R at 1000 nM by KINOMEscan analysis relative to control
How it was run: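 97-kinase scanEDGE panel screened at 1000 nM; results reported as % Ctrl, lower values meaning stronger inhibition.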

[3] = Toxicity in ICR mouse assessed as change in lung weight at 20 mg/kg, po measured for 30 days; type: organism-based; conditions: in vivo, 720 h, time 30 day
How it was run: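 ICR mice (n = 6) were dosed orally at 20 mg/kg/day for 30 days, alongside vehicle-treated controls. Mortality and clinical signs were checked daily. At the end, body and organ weights were recorded. Heart, liver, spleen, lung and kidney were examined by hematoxylin and eosin staining.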

BaF3 = experiment: Antiproliferative activity against mouse BaF3 cells expressing Tel-FGFR4 assessed as cell growth inhibition measured after 72 hrs by celltiter-glo reagent based assay; type: functional; conditions: BaF3, 72 h
How it was run: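 Ba/F3 cells stably expressing cytoplasmic TEL-FGFR1, -2, -3 or -4 fusions were treated in 96-well format, final DMSO 0.1%, for 72 h. Viability read by CellTiter-Glo luminescence after 10 min at room temperature. Inhibition calculated from blank- and control-corrected RLU; IC50 from 4-parameter concentration–response fit.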

[4] = biological target: Tyrosine-protein kinase ABL1 (Homo sapiens) (UniProt P00519); experiment: Inhibition of human ABL1 at 1000 nM by KINOMEscan analysis relative to control
[5] = Half life in Sprague-Dawley rat at 3 mg/kg, iv measured at 0.083 to 24 hrs by LC-MS/MS analysis; type: ADME, organism-based; conditions: in vivo, time 0.083-24 hrs
How it was run: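 Male Sprague Dawley rats, single dose i.v. 3 mg/kg or p.o. 20 mg/kg in 10% Solutol, 85% (10% HP-β-CD in saline), 5% DMSO, pH adjusted to 9–10.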

[6] = biological target: Macrophage colony-stimulating factor 1 receptor (Homo sapiens) (UniProt P07333); experiment: Induction of CSF1R degradation in human THP-1 cells at 0.5 to 10 uM measured for 6 hrs Western blot analysis; type: cell-based; conditions: dose 0.0005-10 µM, in the assay text read “0.5 nM to 10 uM” for “0.5 to 10 uM”
How it was run: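 THP-1 cells exposed 6 h to 0.5–10,000 nM degrader (from 10 mM DMSO stock, final DMSO below 0.5%); lysates in 2× loading buffer, SDS-PAGE, PVDF, anti-CSF1R (1:1000) with β-actin loading control, ECL detection.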

Macrophage colony-stimulating factor 1 receptor (Homo sapiens), sequence (P07333 whole entry): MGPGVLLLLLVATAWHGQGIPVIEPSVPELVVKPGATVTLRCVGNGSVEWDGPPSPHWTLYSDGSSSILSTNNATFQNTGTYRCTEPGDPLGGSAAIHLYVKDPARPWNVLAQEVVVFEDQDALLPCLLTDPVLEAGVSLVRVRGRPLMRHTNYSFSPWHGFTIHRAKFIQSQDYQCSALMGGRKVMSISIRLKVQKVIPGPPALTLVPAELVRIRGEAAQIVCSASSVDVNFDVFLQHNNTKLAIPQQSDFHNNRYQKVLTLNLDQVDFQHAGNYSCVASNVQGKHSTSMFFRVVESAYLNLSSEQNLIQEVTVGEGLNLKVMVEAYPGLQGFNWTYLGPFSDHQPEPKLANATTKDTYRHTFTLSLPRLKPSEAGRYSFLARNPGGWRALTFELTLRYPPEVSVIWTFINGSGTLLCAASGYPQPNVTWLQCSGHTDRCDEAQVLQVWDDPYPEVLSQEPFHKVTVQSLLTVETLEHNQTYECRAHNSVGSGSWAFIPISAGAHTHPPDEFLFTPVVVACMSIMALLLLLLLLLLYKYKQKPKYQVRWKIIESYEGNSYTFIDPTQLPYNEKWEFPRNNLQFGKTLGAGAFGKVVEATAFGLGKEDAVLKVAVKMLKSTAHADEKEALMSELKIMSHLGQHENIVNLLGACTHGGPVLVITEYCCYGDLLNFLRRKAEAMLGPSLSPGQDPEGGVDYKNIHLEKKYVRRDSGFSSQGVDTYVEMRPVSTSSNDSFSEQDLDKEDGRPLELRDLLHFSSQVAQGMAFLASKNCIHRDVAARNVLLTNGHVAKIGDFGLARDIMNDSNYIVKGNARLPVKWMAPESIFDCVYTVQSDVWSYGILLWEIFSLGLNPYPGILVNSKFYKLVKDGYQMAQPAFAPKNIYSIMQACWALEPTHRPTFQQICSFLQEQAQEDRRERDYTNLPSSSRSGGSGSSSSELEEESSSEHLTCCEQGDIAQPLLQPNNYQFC
Fibroblast growth factor receptor (Homo sapiens), sequence (P11362 whole entry, looked up): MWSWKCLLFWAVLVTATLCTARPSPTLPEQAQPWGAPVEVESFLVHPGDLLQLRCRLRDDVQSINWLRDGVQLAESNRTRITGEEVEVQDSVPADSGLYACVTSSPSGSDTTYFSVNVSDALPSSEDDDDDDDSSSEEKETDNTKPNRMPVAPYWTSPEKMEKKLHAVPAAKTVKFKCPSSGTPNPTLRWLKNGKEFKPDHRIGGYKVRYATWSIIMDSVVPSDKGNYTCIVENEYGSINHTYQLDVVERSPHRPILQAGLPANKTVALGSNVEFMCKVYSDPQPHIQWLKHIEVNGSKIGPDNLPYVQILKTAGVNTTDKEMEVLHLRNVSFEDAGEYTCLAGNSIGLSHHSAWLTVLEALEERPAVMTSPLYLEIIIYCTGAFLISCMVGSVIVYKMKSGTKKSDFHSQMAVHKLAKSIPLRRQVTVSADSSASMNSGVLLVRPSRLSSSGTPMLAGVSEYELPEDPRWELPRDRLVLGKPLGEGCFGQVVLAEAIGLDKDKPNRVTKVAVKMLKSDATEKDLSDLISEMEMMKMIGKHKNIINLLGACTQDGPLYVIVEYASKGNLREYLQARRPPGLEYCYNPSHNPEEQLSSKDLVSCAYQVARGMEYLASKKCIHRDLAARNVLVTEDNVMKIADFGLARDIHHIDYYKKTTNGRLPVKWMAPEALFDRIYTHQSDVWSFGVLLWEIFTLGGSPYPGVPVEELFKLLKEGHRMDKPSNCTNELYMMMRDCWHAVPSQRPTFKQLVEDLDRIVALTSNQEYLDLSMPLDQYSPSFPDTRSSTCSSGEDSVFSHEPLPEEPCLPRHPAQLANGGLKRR
Fibroblast growth factor receptor (Homo sapiens), sequence (P21802 whole entry, looked up): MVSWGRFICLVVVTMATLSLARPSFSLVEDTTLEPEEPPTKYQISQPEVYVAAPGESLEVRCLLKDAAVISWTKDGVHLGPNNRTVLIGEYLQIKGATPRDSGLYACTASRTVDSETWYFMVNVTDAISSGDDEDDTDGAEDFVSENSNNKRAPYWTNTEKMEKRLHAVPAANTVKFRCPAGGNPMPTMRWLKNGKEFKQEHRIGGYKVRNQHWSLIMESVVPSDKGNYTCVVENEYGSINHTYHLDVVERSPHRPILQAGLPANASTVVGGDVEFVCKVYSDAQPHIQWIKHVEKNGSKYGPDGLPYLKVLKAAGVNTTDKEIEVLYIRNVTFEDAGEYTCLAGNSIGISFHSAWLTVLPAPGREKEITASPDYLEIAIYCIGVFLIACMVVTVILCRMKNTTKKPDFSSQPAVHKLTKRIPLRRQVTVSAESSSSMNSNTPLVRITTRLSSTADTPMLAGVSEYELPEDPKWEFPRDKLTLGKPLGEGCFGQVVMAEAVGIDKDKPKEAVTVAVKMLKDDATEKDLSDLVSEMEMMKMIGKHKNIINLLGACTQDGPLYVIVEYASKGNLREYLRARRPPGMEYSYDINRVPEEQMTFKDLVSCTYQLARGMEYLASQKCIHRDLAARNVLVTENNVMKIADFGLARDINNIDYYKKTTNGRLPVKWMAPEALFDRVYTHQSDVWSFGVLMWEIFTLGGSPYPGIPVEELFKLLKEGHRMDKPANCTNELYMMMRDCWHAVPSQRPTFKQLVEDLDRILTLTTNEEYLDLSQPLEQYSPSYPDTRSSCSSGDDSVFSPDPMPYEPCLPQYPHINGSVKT
Fibroblast growth factor receptor (Homo sapiens), sequence (P22455 whole entry, looked up): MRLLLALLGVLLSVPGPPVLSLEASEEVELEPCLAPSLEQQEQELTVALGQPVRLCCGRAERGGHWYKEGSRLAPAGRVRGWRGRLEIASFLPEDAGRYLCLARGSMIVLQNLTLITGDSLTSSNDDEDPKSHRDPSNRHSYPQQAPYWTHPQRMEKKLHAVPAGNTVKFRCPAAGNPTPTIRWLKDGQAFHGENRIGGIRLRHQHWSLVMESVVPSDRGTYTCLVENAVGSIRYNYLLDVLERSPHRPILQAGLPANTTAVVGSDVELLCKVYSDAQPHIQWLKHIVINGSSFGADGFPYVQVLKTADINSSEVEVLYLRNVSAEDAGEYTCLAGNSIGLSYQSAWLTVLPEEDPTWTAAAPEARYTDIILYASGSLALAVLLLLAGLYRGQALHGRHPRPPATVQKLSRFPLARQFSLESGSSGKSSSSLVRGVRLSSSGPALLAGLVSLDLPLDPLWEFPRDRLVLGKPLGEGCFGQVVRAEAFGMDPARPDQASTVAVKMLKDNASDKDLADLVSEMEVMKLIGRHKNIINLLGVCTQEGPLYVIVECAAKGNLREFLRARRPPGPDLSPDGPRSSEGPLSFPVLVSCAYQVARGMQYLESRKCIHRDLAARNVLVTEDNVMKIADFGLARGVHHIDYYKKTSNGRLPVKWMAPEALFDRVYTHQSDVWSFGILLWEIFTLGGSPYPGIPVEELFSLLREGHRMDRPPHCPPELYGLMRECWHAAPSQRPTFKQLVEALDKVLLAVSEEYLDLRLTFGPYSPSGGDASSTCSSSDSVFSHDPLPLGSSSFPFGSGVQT
Fibroblast growth factor receptor (Homo sapiens), sequence (P22607 whole entry, looked up): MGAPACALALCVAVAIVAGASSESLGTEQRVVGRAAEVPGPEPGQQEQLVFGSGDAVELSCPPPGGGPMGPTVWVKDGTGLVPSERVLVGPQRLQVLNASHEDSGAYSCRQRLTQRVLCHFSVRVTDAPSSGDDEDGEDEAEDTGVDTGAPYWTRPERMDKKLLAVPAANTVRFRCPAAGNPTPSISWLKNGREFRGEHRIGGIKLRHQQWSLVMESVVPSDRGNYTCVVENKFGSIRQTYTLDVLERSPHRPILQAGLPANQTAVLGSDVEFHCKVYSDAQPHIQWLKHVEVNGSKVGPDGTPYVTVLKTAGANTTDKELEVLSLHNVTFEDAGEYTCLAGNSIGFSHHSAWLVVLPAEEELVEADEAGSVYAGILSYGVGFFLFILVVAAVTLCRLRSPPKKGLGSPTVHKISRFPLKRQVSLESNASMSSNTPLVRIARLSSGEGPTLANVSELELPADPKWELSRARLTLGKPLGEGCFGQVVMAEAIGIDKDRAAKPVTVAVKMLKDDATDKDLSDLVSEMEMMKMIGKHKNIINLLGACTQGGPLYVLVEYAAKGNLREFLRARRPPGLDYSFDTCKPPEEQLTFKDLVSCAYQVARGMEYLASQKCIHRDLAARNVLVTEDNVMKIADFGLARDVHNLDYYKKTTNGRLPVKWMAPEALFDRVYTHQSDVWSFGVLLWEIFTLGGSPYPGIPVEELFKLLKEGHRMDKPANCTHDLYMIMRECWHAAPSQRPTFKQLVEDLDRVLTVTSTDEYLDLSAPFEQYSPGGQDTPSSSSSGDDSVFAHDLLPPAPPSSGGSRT

Activity [1]: Active
inhibition [2]: 76%
IC50 (BaF3): > 10 µM
inhibition [4]: 47%
half-life [5]: 58.2 min
Activity [6]: inactive
SMILES: COc1cc(OC)c(Cl)c(NC(=O)N(C)c2cc(Nc3ccc(N4CCN(C(=O)C5CCN(c6ccc7c(c6)C(=O)N(C6CCC(=O)NC6=O)C7=O)CC5)CC4)cc3)ncn2)c1Cl (stereo not drawn)
inhibition in vivo at 20 mg/kg (SNU-16): 63.1%
Activity [3]: Non-Toxic
